According to ChEMBL document CHEMBL4038269, “Design, synthesis and evaluation of novel feruloyl-donepezil hybrids as potential multitarget drugs for the treatment of Alzheimer's disease” (Eur J Med Chem, 2017):
Active and inactive are the calls of the source.

Experiments:
[1] = system: Mus musculus; assay: In vivo inhibition of COX-2 activity in carrageenan-induced Swiss mouse serum at 100 umol/kg, po pretreated for 1 hr followed by carrageenan challenge after 3 hrs by ELISA relative to control; type: functional
Method in brief: (§1)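 Male Swiss mice given oral drug (100 µmol/kg) or vehicle 1 h before intraplantar carrageenan (legend: 400 µg/paw). At 3 h, animals anaesthetised with chloral hydrate and cardiac blood taken. Serum separated (1500 rpm, 20 min) and frozen at -70 °C. COX-1, COX-2 and 5-LOX measured by specific sandwich ELISA at 450 nm. Expressed as % enzymatic activity, mean ± SEM, n=8.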

[2] = system: Mus musculus; assay: Antiinflammatory activity in formalin-induced nociception Swiss mouse model assessed as reduction in time spent licking formalin injected hind paw during neurogenic phase at 100 umol/kg, po pretreated for 1 hr followed by formalin challenge measured up to 5 mins; type: functional, organism-based
Method in brief: (§2)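 Male Swiss mice (22-28 g), n=8 per group, given oral vehicle (saline + DMSO 2%) or 100 µmol/kg 1 h before formalin (5% in 0.9% saline, 20 µl) into the right hind paw sub-plantar region. Morphine 39 µmol/kg i.p. was given 30 min before. Paw-licking time recorded at 0–5 min (neurogenic phase) and 20–30 min (inflammatory phase).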

[3] = system: Mus musculus; assay: Anti-inflammatory activity in Swiss mouse model of LPS-induced peritonitis assessed as inhibition of leukocyte migration at 100 umol/kg, po pretreated for 30 mins followed by LPS challenge measured after 4 hrs by Neubauer chamber method; type: functional, organism-based
Method in brief: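 Adult male Swiss mice (22-28 g), n=8 per group, dosed orally with 100 µmol/kg or vehicle (saline + DMSO 2%). 30 min later E. coli 026:B6 LPS, 100 µg/kg i.p. in sterile saline. Killed at 4 h by halothane overdose. Peritoneum lavaged with 10 ml PBS containing 0.5% sodium citrate. Total leukocytes counted in a Neubauer chamber, expressed as cells per cavity, mean ± SEM.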

[4] = Metal chelating activity assessed as absorption maximum for compound-Zn2+ complex formation at 75 uM after 30 mins by UV-Vis spectrophotometric method; type: functional
Method in brief: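 UV-Vis spectra in ethanol of compound at 75 µM alone or after 30 min incubation with CuSO4, FeSO4, FeCl3 or ZnCl2 (150 µM). Absorption maxima recorded.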

[5] = system: SH-SY5Y; assay: Neuroprotective activity in human SH-SY5Y cells assessed as reduction in amyloid beta (1 to 42)-induced late neuronal death at 20 uM after 24 hrs by propidium iodide staining based fluorescence microscopic method; type: functional, cell-based
Method in brief: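 SH-SY5Y cells at 5×10^3 cells/well, grown 24 h, then compound (20 µM) with Aβ1-42 oligomers for 24 h at 37 °C; oligomers 10 µM in methods, 20 µM in legend. Stained with propidium iodide (25 µg/mL in PBS) for 10 min. Four random fields of 50–100 cells scored by fluorescence microscopy; dead cells % = PI-positive/total × 100.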

[6] = system: SH-SY5Y; assay: Neuroprotective activity in human SH-SY5Y cells assessed as reduction in amyloid beta (1 to 42)-induced reactive oxygen species formation at 20 uM after 3 hrs by DHE probe based fluorescence microscopic method; type: functional, cell-based
Method in brief: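 SH-SY5Y cells on 8-well slides (1x10^4/well, 24 h) treated 3 h with compound (20 µM) and Aβ1-42 oligomers (10 µM) at 37 °C. Stained with dihydroethidium (10 µM, 30 min, dark), then 1 h in serum-free DMEM. Fluorescence imaged by microscopy; four random fields of 50–100 cells quantified in arbitrary units.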

[7] = Antioxidant activity assessed as DPPH radical scavenging activity measured after 30 mins; type: functional
Method in brief: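 DPPH scavenging: compound at 12.5, 25, 50 and 100 µM in ethanol (4 mL) mixed with 1 mL of 0.5 mM DPPH in ethanol. Shaken 30 min at room temperature, absorbance read at 517 nm. % inhibition = (A control − A sample)/A control × 100. Run in triplicate; EC50 obtained by linear regression of mean values.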

[8] = system: Mus musculus; assay: Antinociceptive activity in carrageenan-induced Swiss mouse model of mechanical hyperalgesia at 100 umol/kg, po pretreated for 1 hr followed by carrageenan challenge measured at 3 hrs post dose by Von Frey filament assay; type: functional, organism-based
Method in brief: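 Male Swiss mice (n=8) dosed orally with 100 µmol/kg or vehicle 1 h before intraplantar carrageenan (100 µg/paw). Mechanical threshold measured by up-and-down Von Frey method after 60 min acclimation on a wire screen. Started at 0.4 g filament, ≥6 trials at 10 s intervals, about 4 s per application. Reported as mean threshold in grams ± SEM.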

[9] = system: SH-SY5Y; assay: Antioxidant activity in human SH-SY5Y cells assessed as increase in GSH level at 20 uM by MCB probe based assay relative to control; type: functional; conditions: TDE = time-dependent effect
Method in brief: (§3)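 SH-SY5Y cells (DMEM, 10% FBS, 37 °C, 5% CO2) seeded at 2 x 10^4 cells/well and grown 24 h. Treated with 20 µM compound for 3-24 h. Then 50 µM monochlorobimane in PBS for 30 min at 37 °C. GSH fluorescence read at ex 360/em 465 nm, as % of control cells. Mean ± SD of three independent experiments.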

[10] = target: Cholinesterase (Equus caballus, UniProt P81908); assay: Inhibition of equine serum BuChE using butyrylthiocholine iodide as substrate pretreated for 10 mins followed by substrate addition measured at 12 secs interval for 5 mins by Ellman's method
Sequence of Cholinesterase (P81908 whole entry): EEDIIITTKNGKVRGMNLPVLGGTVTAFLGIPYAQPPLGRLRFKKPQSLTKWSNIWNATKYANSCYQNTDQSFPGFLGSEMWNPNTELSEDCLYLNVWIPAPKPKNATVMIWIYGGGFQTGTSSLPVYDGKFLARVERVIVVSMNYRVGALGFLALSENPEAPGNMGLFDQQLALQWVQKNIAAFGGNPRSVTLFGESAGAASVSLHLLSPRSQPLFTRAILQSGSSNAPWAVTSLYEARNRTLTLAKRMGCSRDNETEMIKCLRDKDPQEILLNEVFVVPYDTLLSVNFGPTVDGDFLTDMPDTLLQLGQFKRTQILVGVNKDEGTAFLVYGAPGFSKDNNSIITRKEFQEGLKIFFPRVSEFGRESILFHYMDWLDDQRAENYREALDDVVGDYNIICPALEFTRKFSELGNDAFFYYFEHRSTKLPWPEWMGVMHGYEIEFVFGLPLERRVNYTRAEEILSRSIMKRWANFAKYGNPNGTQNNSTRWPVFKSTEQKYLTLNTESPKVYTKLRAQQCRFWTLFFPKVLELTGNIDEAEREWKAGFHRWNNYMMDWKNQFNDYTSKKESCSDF
Method in brief: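 Ellman assay in 0.1 M sodium phosphate pH 7.4, enzyme 0.5 U/mL, DTNB 10 mM; concentration series preincubated 10 min before butyrylthiocholine iodide ([…]); A412 over 5 min at 12 s intervals. IC50 from fitted concentration-response curves, geometric mean of independent experiments, each in triplicate; DMSO ≤0.2% final.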

[11] = system: SH-SY5Y; assay: Neuroprotective activity in human SH-SY5Y cells assessed as reduction in amyloid beta (1 to 42)-induced exocytosis at 20 uM after 4 hrs by MTT dye based microscopic method; type: functional, cell-based
Method in brief: (§4)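 SH-SY5Y cells seeded at 3 x 10^4 cells/well, grown 24 h. Treated with compound (20 µM) plus Aβ1-42 oligomers (10 µM) for 4 h at 37 °C. Oligomers were prepared from HFIP-treated, DMSO-dissolved peptide and checked by TEM. MTT (5 mg/mL in PBS) added for 2 h. Cells inspected by light microscopy for needle-like exocytosed formazan crystals.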

[12] = system: SH-SY5Y; assay: Neuroprotective activity in human SH-SY5Y cells assessed as reduction in amyloid beta (1 to 42)-induced early vacuole formation at 20 uM after 4 hrs by MTT dye based microscopic method; type: functional, cell-based; method in brief: as §4
[13] = system: Mus musculus; assay: In vivo inhibition of 5-LOX activity in carrageenan-induced Swiss mouse serum at 100 umol/kg, po pretreated for 1 hr followed by carrageenan challenge after 3 hrs by ELISA relative to control; type: functional; method in brief: as §1
[14] = Selectivity ratio of IC50 for equine serum BuChE to IC50 Electrophorus electricus AChE
[15] = system: SH-SY5Y; assay: Antioxidant activity in human SH-SY5Y cells assessed as increase in GSH level at 20 uM after 24 hrs by MCB probe based assay relative to control; type: functional; method in brief: as §3
[16] = system: Mus musculus; assay: Antiinflammatory activity in formalin-induced nociception Swiss mouse model assessed as reduction in time spent licking formalin injected hind paw during inflammatory phase at 100 umol/kg, po pretreated for 1 hr followed by formalin challenge measured after 20 to 30 mins; type: functional, organism-based; method in brief: as §2

Q: Which results are given for `COc1cc(/C=C/C(=O)OCC2CCN(Cc3ccccc3)CC2)ccc1O`?
A: inhibition in vivo at 100 µmol/kg [1]: 27%; Activity [2]: Active; inhibition [3]: Active; Activity [4]: inactive; Activity [5]: Active; Activity [6]: Active; EC50 [7]: 49.4 µM; Activity [8]: Active; Activity [9]: Tde; IC50 [10]: 25 µM; Activity [11]: inactive; Activity [12]: inactive; inhibition in vivo at 100 µmol/kg [13]: 30%; Ratio IC50 [14]: 53; fold change (FC) [15]: 1.4; Activity [16]: Active
